MLL AF4-AF9 inh – inhibitors of AF4 peptide binding to AF9, primary screen, biochemical, AlphaScreen, biotin-AF4 peptide, FLAG-AF9, single point; Protein AF-9 (Homo sapiens), P42568; inhibition, % at 10 µM; actives 0.47% (n = 350,000); AID 651704, 2012;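 active means every replicate reaching a set inhibition limit, whatever the replicate mean, cut at about 25% in these data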
Target sequence (P42568 whole entry, looked up): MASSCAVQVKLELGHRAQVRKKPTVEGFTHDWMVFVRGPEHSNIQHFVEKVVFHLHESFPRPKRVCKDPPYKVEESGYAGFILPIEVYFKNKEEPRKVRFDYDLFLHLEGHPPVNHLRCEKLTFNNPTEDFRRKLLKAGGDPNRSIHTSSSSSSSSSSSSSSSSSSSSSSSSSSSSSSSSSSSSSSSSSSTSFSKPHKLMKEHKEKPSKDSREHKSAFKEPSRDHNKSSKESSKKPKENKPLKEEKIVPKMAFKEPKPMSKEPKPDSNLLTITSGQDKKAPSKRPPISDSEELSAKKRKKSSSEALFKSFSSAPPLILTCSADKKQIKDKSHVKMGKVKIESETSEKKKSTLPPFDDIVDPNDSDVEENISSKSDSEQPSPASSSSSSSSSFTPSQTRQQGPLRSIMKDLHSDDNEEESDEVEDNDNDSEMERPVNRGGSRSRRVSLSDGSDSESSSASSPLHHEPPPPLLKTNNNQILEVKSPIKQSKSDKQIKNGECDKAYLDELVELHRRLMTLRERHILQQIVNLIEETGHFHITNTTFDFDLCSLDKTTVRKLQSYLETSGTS
Glyco luc inh – increase of ERlucT glycosylation luciferase signal, primary screen, N-linked glycosylation inhibitor project, D54 ERlucT cells, luminescence, set 2; D54 ERlucT glycosylation luciferase reporter, 24 h; percent of 100 nM tunicamycin response; reporter increase, % at 12.5 µM; actives 0.23% (n = 360,000);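 active means mean luciferase reporter signal, scaled so untreated is 0 and the glycosylation-blocking control 100, at or above a set limit in every replicate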;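 further: luciferase carries N-glycosylation sites so blocking glycosylation raises the light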
RAD52 anneal inh – RAD52 DNA annealing inhibitors, primary screen, biochemical, FRET, single point, set 2; DNA repair protein RAD52 homolog (Homo sapiens), P43351; recombinant RAD52 DNA annealing, FRET fluorescence; inhibition, % at 18.7 µM; actives 0.46% (n = 360,000);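 active means every replicate showing at least 50% inhibition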
RAD54 branch – inhibitors of human RAD54 branch migration, primary screen, biochemical, fluorescence, single point; DNA repair and recombination protein RAD54-like (Homo sapiens), Q92698; RAD54 Holliday junction branch migration, FAM/BHQ fluorescence; inhibition, % at 10.4 µM; actives 0.14% (n = 360,000); AID 602329, 2012;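 active means mean normalized replicate activity at least 40 and at least half of replicates scoring 40 or more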;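 further: inhibitors cause a drop in the FAM fluorescence signal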
FN deposit inh – inhibitors of fibronectin matrix deposition, primary screen, AH1F cells, Alexa488-fibronectin fluorescence, plate reader. actives 0.086% (n = 350,000). AH1F fibroblasts, overnight. inhibition, % at 12.6 µM. AID 743247, 2014;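 active means mean inhibition across replicates of 30% or more, regardless of how many single replicates reach that level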
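Assay system: AH1F fibroblast monolayer, labelled fibronectin deposition. Amount: 10000 cells per well. Also added: labelled fibronectin 24 nM. Compound: single-point pinned compound. Incubation: cell attachment 1 h, compound and FN exposure overnight. Detection: fluorescence after three HBSS washes, excitation 485 nm, emission 525 nm. Read-out: inhibition of fibronectin deposition signal.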
Hits are given with their value; i = inactive; ? = inconclusive; nt = no result given; ! = not confirmed by another sample. A selection: hits, their analogues and other compounds. The true share with any hit is near 0.92%.

SMILES	MLL AF4-AF9 inh	Glyco luc inh	RAD52 anneal inh	RAD54 branch	FN deposit inh
O=C1c2ccccc2C(Nc2ccccc2F)N1c1cccnc1 (centres undefined)	i	i	i	i	i
Cc1cccc(C2c3[nH]c4ccccc4c3CCN2Cc2cccn2-c2ncccn2)c1 (centres undefined)	31	i	i	nt	i
C[C@H]1CN([C@@H](C)CO)C(=O)Cc2cc(N(C)C)ccc2O[C@H]1CN(C)C(=O)Nc1cccc2ccccc12	i	nt	i	i	nt
CC(=O)Oc1ccccc1C(=O)OCO/N=[N+](\[O-])N1CCCC1	i	nt	i	i	nt
Cc1ccc(-c2ccccc2[C@H]2[C@@H](CO)N(S(C)(=O)=O)[C@H]2C#N)cc1	i	nt	101.3	nt	i
CC(=O)N1/C(=C/c2ccc(N(C)C)cc2)C(=O)c2ccccc21	44	i	i	nt	i
C[C@H](CO)N1C[C@H](C)[C@@H](CN(C)Cc2ccc(-c3ccccc3)cc2)Oc2ccc(NC(=O)CCCN(C)C)cc2C1=O	i	nt	i	i	i
CN(C)/N=C/C=C1\CCC/C(=C\c2ccc(F)c(F)c2)C1=O	i	32	i	nt	i
N#Cc1cccc(CN2CCC(=O)N([C@H](CO)Cc3ccccc3)CC2)c1	44	i	i	i	i
Cc1cccn2c(=O)c3cc(C(=O)NC4CCCC4)c(=N)n(CC4CCCO4)c3nc12 (centres undefined)	i	?	i	i	i
Cc1sc2nc(CN3CCCC3)nc(NCc3ccncc3)c2c1C	i	i	i	nt	nt
CCOC(=O)/C(=N\Nc1ncnc2ccccc12)c1ccc(C)cc1	42	i	i	i	i
CNC[C@@H]1OCCCC[C@H](C)Oc2ccc(NC(=O)Cc3ccccc3)cc2C(=O)N([C@H](C)CO)C[C@@H]1C	i	nt	i	i	nt
NC(=O)CC(NC(=O)c1ccccc1)c1ccc(NC2CCCC2)c([N+](=O)[O-])c1 (centres undefined)	i	i	i	i	i
CCN(CC)c1ccc(C(=O)N/N=C/c2ccccc2OC(F)F)cc1	i	i	i	nt	41
CCC1CCCCN1S(=O)(=O)c1ccc(NC(=O)c2nc(S(C)(=O)=O)ncc2Cl)cc1 (centres undefined)	i	i	i	i	39
C[C@@H]1CCCCO[C@@H](CN(C)CC2CCCCC2)[C@H](C)CN([C@@H](C)CO)C(=O)c2cc(NC(=O)c3ccccc3)ccc2O1	i	nt	i	i	i
CCOc1nc(N=C(N)N)nc2c(C)cccc12	nt	i	nt	59.8	nt
O=C(CSc1nc2nc(-c3cccs3)cc(C(F)(F)F)c2c(=O)[nH]1)C(F)(F)F	i	37	i	i	i
N#Cc1nccnc1S(=O)(=O)c1cccs1	i	nt	i	nt	40
Cn1c(=O)c(Nc2ccc(O)cc2)c2c3c(cccc31)C(=O)c1ccccc1-2	29.3	i	i	nt	i
CCCNC(=O)N1CC2(CN(Cc3cccc(OC)c3)C2)c2c([nH]c3cc(OC)ccc23)[C@H]1CO	36	nt	i	nt	nt
Cc1noc(C)c1NC(=O)N(C)C[C@@H]1Oc2cc(C#CCC3CCCC3)ccc2S(=O)(=O)N([C@H](C)CO)C[C@H]1C	?	nt	i	i	i
NC(=O)CC(NC(=O)Cc1ccc(Br)cc1)c1ccc(NC2CCC2)c([N+](=O)[O-])c1 (centres undefined)	i	39	i	i	i
C[C@@H]1CN(C)C(=O)c2cccc(N)c2O[C@H]1CN(C)C(=O)OC(C)(C)C	nt	nt	nt	nt	i
SMILES	MLL AF4-AF9 inh	Glyco luc inh	RAD52 anneal inh	RAD54 branch	FN deposit inh
CC(=O)N1CC2(C1)[C@@H](c1ccc(-c3ccc(C#N)cc3)cc1)[C@@H](CO)N2C(=O)C1CC1	i	nt	i	nt	nt
C[C@@H]1CCCCO[C@H](CN(C)Cc2ccc(C(=O)O)cc2)[C@H](C)CN([C@@H](C)CO)C(=O)c2cc(NC(=O)c3ccncc3)ccc2O1	i	nt	101	i	nt
CCOC(=O)C1=C(c2ccccc2)NC(=O)NC1c1ccc(O)c(Cl)c1 (centres undefined)	i	i	i	i	48
COc1ccc(C)cc1Nc1n[n+](-c2ccccc2)c(-c2cc(OC)c(OC)cc2Br)s1	i	i	i	i	i
C[C@@H](NC(=O)c1ncn2c1c(=O)[nH]c1cccnc12)c1ccccc1	i	i	i	i	i
C[C@@H]1CCCCO[C@@H](CN(C)C)[C@H](C)CN([C@@H](C)CO)C(=O)c2cc(NC(=O)Nc3ccc(C(F)(F)F)cc3)ccc2O1	i	nt	53	i	nt
Cc1c(C(=O)N/N=C/c2cccnc2)sc(N)c1C#N	i	40	i	i	i
CN1CCCCN2[C@H](C1)[C@@H](c1ccc(C#Cc3ccccc3F)cc1)[C@@H]2CO	i	nt	64.8	i	nt
C[C@@H]1CN([C@@H](C)CO)C(=O)c2cccc(NC(=O)Nc3ccc(C(F)(F)F)cc3)c2O[C@H]1CN(C)Cc1ccc(Cl)c(Cl)c1	i	nt	i	i	nt
CCN1CCN(c2cc(C)c3cc(NC(=S)N4CCN(c5ccc(F)cc5)CC4)ccc3n2)CC1	i	i	i	i	i
CCS(=O)(=O)N1CCC2(CC1)CN(Cc1ccccc1OC)[C@H](CO)c1c2c2ccc(OC)cc2n1C	i	nt	i	nt	nt
CCN(Cc1ccccc1)c1cc2c(c3c1ccn3C)C1CCC2C1 (centres undefined)	25.3	i	i	i	i
N#CC(C#N)=C1C=CC=CN1/C(=C\c1ccco1)C(=O)c1ccc(Cl)cc1	i	i	i	nt	36.4
COc1ccccc1CCNCc1ccc(OC)c(OCc2ccccc2)c1	nt	34.4	nt	i	i
CC(=NNc1cc(C)c2ccccc2n1)c1ccccn1	29	nt	i	nt	i
Nc1ccc(Nc2ccc([N+](=O)[O-])cc2[N+](=O)[O-])cc1	27	i	i	nt	nt
CCN1/C(=C\C(=S)Nc2ccccc2)Sc2ccccc21	i	i	i	i	i
FC(F)(F)c1ccccc1/C=N/N1CCN(Cc2ccccc2)CC1	i	i	i	i	i
CCOC(=O)c1c(NC(C)=O)sc2c1CCC(C=O)=C2Sc1ccccc1	i	32.3	i	i	nt

Screening results (PubChem)
